Our source for the Activity values is ChEMBL document CHEMBL4699501, “Dihydrodibenzothiepine: Promising hydrophobic pharmacophore in the influenza cap-dependent endonuclease inhibitor” (Bioorg Med Chem Lett, 2020).

The test system of the assay is Influenza A virus. Briefly: Antiviral activity against Influenza A virus (A/WSN/1933(H1N1)) infected in mouse assessed as reduction in viral titer in lung by measuring reduction in virus infectivity in MDCK cells at 5 mg/kg, po administered after 5 days of infection and measured after 24 hrs. The format is functional, organism-based. An outline of the steps:
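Mice were inoculated with A/WSN/33 at 100 TCID50/mouse. Oral dosing was twice daily (BID), starting 5 days after infection. Lung virus titer (log TCID50/mL) was determined on MDCK cells 24 h after the first dose.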

Calls of active or inactive are those of the source. No cut-off for these calls is given here.

Consider `CCOC(=O)C1=C[C@@H](OC(CC)CC)[C@H](NC(C)=O)[C@@H](N)C1`, for which the outcome was Active.
